Assay outcomes as filed in PubChem BioAssay.
Only some compounds are listed: those with a hit (about 3.1% of all), similar ones and a draw of the others.
miR-122 sensor = blocks miR-122 activity in Huh7 sensor cells; activation (reporter increase), % at 12.5 µM; Huh7 miR-122 Renilla luciferase sensor, 48 h; neutral wells = 0, positive control = 100; hit rate 0.3% among 340,000;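 active = mean replicate activation score at least 90 and every replicate individually at or above 90; inconclusive = only one of the two criteria met; inactive = neither criterion met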;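 also: higher luciferase means less miR-122 activity so hits act as miR-122 inhibitors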
Cneo AK release = Cryptococcus neoformans lysis via adenylate kinase release | C. neoformans lysis, adenylate kinase release luminescence, 4 h; normalised: neutral wells 0, clomiphene wells 100 | lysis activity, % at 15 µM | hit rate 0.2% among 360,000 | AID 651654;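 active = mean lysis activity across replicates of at least 80%, whatever share of replicates individually reach that level; inactive = mean lysis activity below 80%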
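Material: C. neoformans cells | Amount: Yeast cell density of 5 × 10^6 cells/mL | Medium: Fresh YPD growth medium | Dosing: Single dose | Times: Static 4 h at 37 °C with compound, 1 h detection | Detection: AK luminescence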
rRNA inh HTS = inhibitors of bacterial rRNA selective over humanized ribosomes; GFP signal change (wild-type ribosome), % (test concentration not listed); E. coli WT GFP vs humanized-ribosome RFP mutants, fluorescence, 24 h; active compounds read low; DMSO median 0, no signal -100; hit rate 1.6% among 350,000;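 active = significant combined selectivity score with lowered wild-type GFP, culture density cut under 30%, mutant RFP and density less affected; inactive = any of these conditions unmet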
CFTR F508del cor = CFTR F508del correction in bronchial cells. AID 720511. activity (quench increase), % at 7.58 µM. hit rate 0.36% among 350,000. CFBE cells, YFP halide quenching; stimulated with forskolin plus potentiator P3; % fluorescence drop versus neutral controls;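 active = mean added fluorescence quench of at least 8% versus neutral control, with both replicates also reaching 8%; inconclusive = only one of the mean or replicate conditions met; inactive = mean below 8% and not both replicates reaching 8%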;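 also: cells transiently co-express mutant CFTR-F508del with the halide-sensitive YFP; corrector assay measuring rescue of mutant channel to the surface after 24 h compound exposure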
GSIS activator = primary screen for activators of insulin secretion dependent on glucose, INS-1E cells, GLuc reporter luminescence; INS-1E GLuc reporter insulin secretion, 2-3 h; activation, % at 16.6 µM; hit rate 0.61% among 370,000; AID 743287;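 active = lowest replicate activation of at least 40%, so every replicate reaches that level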;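 also: 0% = median of neutral control wells and 100% = median of IBMX positive control wells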
Env fusion inh = inhibitors of HIV Env-mediated cell fusion; hit rate 1.1% among 360,000; inhibition, % at 12.3 µM; AID 651610; HeLa-JRFL Env/CEM21 cell fusion, luciferase;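 active = mean replicate inhibition score of at least 50 and every replicate individually at or above 50; inconclusive = only one of the two criteria met; inactive = mean below 50 and not all replicates reaching 50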;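 also: 0% = plate neutral controls and 100% = maraviroc near 300 nM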
Starred values were filed as active, the others as inactive; ? = inconclusive; · = no result given; [ ] = dose if it differs, or a comment.

SMILES	miR-122 sensor	Cneo AK release	rRNA inh HTS	CFTR F508del cor	GSIS activator	Env fusion inh
CCOC(=O)C1=C(C)N(C[C@@H]2CC[C@@H](Cc3ccc(-c4ccccc4)cc3)O2)C(=O)NC1c1ccc(-c2ccccc2)cc1 (stereo not given in full)	-6	-1	7	-3	-7	72*
COc1ccc(N2CCN(CCS(=O)(=O)c3cc(Cl)ccc3Cl)CC2)cc1	17	2	-22*	-3	3	-8
COc1ccc(/C=N/n2cnc3c([nH]c4ccc(C)cc43)c2=O)cc1CN1CCCC1	2	-6	2	-4	6	10
COc1ccc(NC(=O)Nc2c(O)ccc3ccccc23)cc1	·	·	-26*	-1	-12	8
CCCNC(=O)N1C[C@@H](O)COC[C@@H]2O[C@@H](CC(=O)N3CCOCC3)CC[C@H]21	-2[16.7 µM]	3	-2	3	20	·
O=C(CSC(=S)N1CCCC1)c1cc(Br)cc(Br)c1O	·	·	-30*	·	-12	-11
C=CCNc1nc(Cl)nc(Nc2ccc(OC)cc2)n1	-2	1	·	·	65*	-59
C/C(=N/OC(=O)C1CC1c1ccccc1)c1ccccc1 (stereo not given)	·	·	-21*	-1	-10	-1
COc1ccc(CCNc2ccncn2)cc1OC	·	·	·	·	45*	-40
CC[C@@]12C(=O)N(c3cccc(F)c3)C(=O)N1[C@H](c1ccc(Br)cc1)[C@@H]1C(=O)N(C(C)(C)C)C(=O)[C@@H]12	-3	1	·	-3	-5	98*
COC(=O)[C@]12CCCCC=C1N(Cc1ccco1)C(=O)[C@H](CC(=O)NCCc1ccccc1OC)C2	·	·	-4	-5	-9	92*
C[C@@H]1CN([C@@H](C)CO)C(=O)c2cc(N(C)C)ccc2O[C@H]1CN(C)Cc1ccncc1	-3[16.7 µM]	-10	0	-2	26	-15[16.7 µM]
Cc1cc2cc(CN(Cc3ccc4c(c3)OCO4)C(=O)c3cnccn3)c3nnnn3c2cc1C	-13	·	·	·	·	-65
Cc1ccc(NC(=O)CNC(=O)c2sc3ccccc3c2Cl)nc1	-5	0	-11	-1	70*	-12
COCC(=O)Nc1ccc2c(c1)[C@H]1C[C@H](CC(=O)O)O[C@H](CO)[C@H]1O2	0[16.7 µM]	1	-1	-3	17	6[16.7 µM]
Cc1ccc(-c2ccc3c(c2)O[C@H](CN(C)C(=O)C2CC2)[C@@H](C)CN([C@@H](C)CO)S3(=O)=O)cc1	4[16.7 µM]	8	-8	1	-14	-5[16.7 µM]
COc1ccc(CN(C)C[C@@H]2OCCCC[C@@H](C)Oc3ccc(NC(=O)CCC(F)(F)F)cc3C(=O)N([C@H](C)CO)C[C@@H]2C)cc1	10[16.7 µM]	1	4	-1	-9	-23[16.7 µM]
O=C(C1CCCC1)N1CC[C@@H]2[C@H]1c1cc(C3=CCCCC3)ccc1N[C@@H]2CO	·	·	-2	3	-29	·
Cc1ccc(S(=O)(=O)Nc2ccc3c(c2)C(=O)N([C@H](C)CO)C[C@@H](C)[C@H](CN(C)S(=O)(=O)c2ccc(F)cc2)O3)cc1	6[16.7 µM]	·	-3	-2	-12	60*[16.7 µM]
CN(Cc1ccccn1)Cc1nc(Cc2ccccc2Cl)no1	·	·	5	0	-6	-21
O=C(Nc1ccc(F)cc1)N1C[C@@H]2[C@H](c3ccccc31)[C@@H](CO)N2Cc1ccccc1	-10[16.7 µM]	-2	-4	1	-8	·
Cc1[nH]n(-c2ccccc2)c(=O)c1C(c1ccc(C(=O)O)cc1)c1c(C)[nH]n(-c2ccccc2)c1=O	·	·	-19*	0	-8	·
CCN(C[C@H]1N[C@@](CC)(C(=O)OC)[C@H]2C(=O)N(Cc3ccccc3)C(=O)[C@@H]12)S(=O)(=O)c1ccc(OC)cc1	10	0	-1	-1	-7	78*
CCOc1ccc(-c2[nH]ncc2-c2ccc(OC)c(OC)c2)c(O)c1	49	-4	·	·	19	67*
Cc1noc(C)c1NC(=O)N(C)C[C@H]1Oc2ccc(NC(=O)C3CC3)cc2CC(=O)N([C@@H](C)CO)C[C@H]1C	44[16.7 µM]	117*	4	1	4	-32[16.7 µM]
SMILES	miR-122 sensor	Cneo AK release	rRNA inh HTS	CFTR F508del cor	GSIS activator	Env fusion inh
COCC(=O)Nc1ccc2c(c1)OC[C@@H](C)N(Cc1ccccc1F)C[C@@H](C)[C@H](OC)CN(C)C2=O	-3[16.7 µM]	-4	-2	0	-22	·
CC(C)NC(=O)Nc1cccc2c1O[C@@H](CN(C)C(=O)Nc1cccc3ccccc13)[C@@H](C)CN([C@H](C)CO)C2=O	17[16.7 µM]	5	1	-2	9	-1[16.7 µM]
COc1ccc2c3c(n(C)c2c1)[C@H](CO)N(C(=O)CN(C)C)CC31CN(Cc2nccs2)C1	·	·	6	0	23	·
Cc1cccc(N2CCN(C(=O)CNC(=O)Cc3ccccc3)CC2)c1C	·	0	-2	0	-23	·
CCc1ccc(C2NC(=S)NC3=C2C(=O)N(c2ccccc2OC)C(c2ccc(CC)cc2)N3)cc1 (stereo not given)	13	0	·	·	127*	-60
COc1ccc(-c2ccc([C@@H]3[C@@H](C#N)N[C@@H]3CO)cc2)cc1	·	-3	-2	-4	2	-25[16.7 µM]
CCCN1C[C@H](C)[C@@H](OC)CN(C)C(=O)c2ccc(NC(=O)c3cccc(OC)c3)cc2OC[C@@H]1C	·	·	-3	·	-25	·
C[C@@H]1CN([C@H](C)CO)C(=O)c2cc(NS(=O)(=O)c3ccccc3)ccc2O[C@H]1CN(C)C(=O)NC1CCCCC1	41[16.7 µM]	96*	1	2	23	·
CC(C)NC(=O)Nc1ccc2c(c1)C(=O)N([C@@H](C)CO)C[C@@H](C)[C@@H](CN(C)CC1CC1)OCCCC[C@@H](C)O2	1[16.7 µM]	·	3	-2	3	7[16.7 µM]
Nc1cc(Cl)nc(N/N=C/c2c(O)ccc3ccccc23)n1	·	·	-20*	1	8	·
C[C@@H](NC(=O)C[C@H]1CC[C@H]2[C@@H](COC[C@H](O)CN2C(=O)Nc2cc(Cl)cc(Cl)c2)O1)c1ccccc1	-11[16.7 µM]	-1	-42	0	-6	·
COc1ccc2c3c(n(C)c2c1)[C@H](CO)N(C)CC31CCN(CC2CC2)CC1	·	·	4	1	6	·
O=C(CCN1CCCCC1)NCC[C@@H]1CC[C@@H](NC(=O)C2CCOCC2)[C@H](CO)O1	·	-8	2	-1	-9	9[16.7 µM]
